Results reported in ChEMBL document CHEMBL1148350, “Synthesis, biological activity, and three-dimensional quantitative structure-activity relationship model for a series of benzo[c]quinolizin-3-ones, nonsteroidal inhibitors of human steroid 5alpha-reductase 1” (J Med Chem, 2004).

Assays:
[1] = molecular target: T1, 3-oxo-5-alpha-steroid 4-dehydrogenase 1 (Homo sapiens, UniProt P18405); assay: Inhibitory concentration against human recombinant steroid 5-alpha-reductase type I in stably transfected chinese hamster ovary (CHO) 1827 cells using [3H]testosterone.
T1 sequence (P18405 whole entry): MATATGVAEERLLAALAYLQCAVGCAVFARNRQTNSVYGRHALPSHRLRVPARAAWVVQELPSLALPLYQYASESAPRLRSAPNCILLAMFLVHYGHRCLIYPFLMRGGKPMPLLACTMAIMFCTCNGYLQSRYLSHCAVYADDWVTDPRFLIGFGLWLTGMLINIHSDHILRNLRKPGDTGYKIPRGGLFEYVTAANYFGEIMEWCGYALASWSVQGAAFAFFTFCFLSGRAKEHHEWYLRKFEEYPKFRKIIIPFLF
Outline: (§1)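 Intact stably transfected CHO 1827 cells expressing human recombinant 5αR-1 were incubated 30 min with [3H]-testosterone at its Km (2 μM) plus inhibitor over 10^-9–10^-5 M. IC50 was obtained by four-parameter logistic fit. Finasteride served as reference inhibitor across repeated assays.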

[2] = molecular target: T1, 3-oxo-5-alpha-steroid 4-dehydrogenase 1; assay: Log of inhibitory concentration against human recombinant steroid 5-alpha-reductase type I in stably transfected chinese hamster ovary (CHO) 1827 cells using [3H]testosterone.; outline: as §1
[3] = Partition coefficient (logP); format: physicochemical; details: octanol/water
[4] = molecular target: T2, 3-oxo-5-alpha-steroid 4-dehydrogenase 2 (Homo sapiens, UniProt P31213); assay: Inhibitory concentration against human recombinant steroid 5-alpha-reductase type 2 in stably transfected chinese hamster ovary 1827 cells using [3H]testosterone
T2 sequence (P31213 whole entry): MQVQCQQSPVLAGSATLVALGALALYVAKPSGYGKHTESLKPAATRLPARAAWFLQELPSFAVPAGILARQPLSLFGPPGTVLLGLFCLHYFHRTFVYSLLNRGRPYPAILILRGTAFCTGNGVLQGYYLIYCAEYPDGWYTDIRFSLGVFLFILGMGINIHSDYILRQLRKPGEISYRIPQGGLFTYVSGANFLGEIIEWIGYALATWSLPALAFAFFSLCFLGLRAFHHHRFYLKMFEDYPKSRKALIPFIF
Outline: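 Intact stably transfected CHO 1827 cells incubated 30 min with [3H]testosterone at its Km concentration plus inhibitor over 10^-9–10^-5 M. IC50 fitted by four-parameter logistic equation. Finasteride run as reference inhibitor to check interassay reproducibility.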

## COC(=O)c1cccc(OC(=O)c2ccc3c(c2)CCC2=C(C)C(=O)CCN23)c1
[1]
  IC50: 965 nM
[2]
  IC50: 955 nM
[3]
  logP: 4.86

## CC1=C2CCc3cc(OCc4cc(C(F)(F)F)ccc4C(F)(F)F)ccc3N2CCC1=O
[1]
  IC50: 393 nM
[2]
  IC50: 389 nM
[3]
  logP: 6.41

## C=Cc1ccc2c(c1)CCC1=C(C)C(=O)CCN12
[1]
  IC50: 21.6 nM
[2]
  IC50: 21.4 nM
[3]
  logP: 3.57

## CC1=C2CCc3cc(OCc4ccc(Cl)cc4)ccc3N2CCC1=O
[1]
  IC50: 92.9 nM
[2]
  IC50: 93.3 nM
[3]
  logP: 5.35

## CC1=C2CCc3cc(Br)ccc3N2CCC1=O
[1]
  IC50: 8.1 nM
[2]
  IC50: 8.13 nM
[3]
  logP: 3.88

## CC1=C2CCc3cc(C#Cc4ccccc4)ccc3N2CCC1=O
[1]
  IC50: 8.75 nM
[2]
  IC50: 8.71 nM
[3]
  logP: 5.49

## COc1ccc2c(c1)CCC1=C(C)C(=O)CCN12
[1]
  IC50: 178 nM
[2]
  IC50: 182 nM
[3]
  logP: 2.87

## Cc1ccc2c(c1)CCC1=CC(=O)CCN12
[3]
  logP: 2.83

## CC1=C2CCc3cc(-c4cccnc4)ccc3N2CCC1=O
[1]
  IC50: 170 nM
[2]
  IC50: 170 nM
[3]
  logP: 3.35

## CC1=C2CCc3cc(C(=O)Oc4ccccc4)ccc3N2CCC1=O
[1]
  IC50: 942 nM
[2]
  IC50: 933 nM
[3]
  logP: 4.64

## CC1=C2CCc3cc(C)ccc3N2CCC1=O
[3]
  logP: 3.35

## CCOC(=O)c1ccc2c(c1)CCC1=C(C)C(=O)CCN12
[1]
  IC50: 221 nM
[2]
  IC50: 219 nM
[3]
  logP: 3.66

## COC(=O)c1ccc2c(c1)CCC1=C(C)C(=O)CCN12
[1]
  IC50: 117 nM
[2]
  IC50: 117 nM
[3]
  logP: 3.13

## CC1=C2CCc3cc(C(=O)OCc4ccccc4)ccc3N2CCC1=O
[1]
  IC50: 96.8 nM
[2]
  IC50: 97.7 nM
[3]
  logP: 4.96

## CC1=C2CCc3cc(Cl)ccc3N2CCC1=O
[1]
  IC50: 5.8 nM
[2]
  IC50: 5.62 nM
[3]
  logP: 3.73

## CC1=C2CCc3ccccc3N2CCC1=O
[3]
  logP: 2.85

## CC1=C2CCc3cc(OCc4ccc(C(F)(F)F)cc4C(F)(F)F)ccc3N2CCC1=O
[1]
  IC50: 149 nM
[2]
  IC50: 148 nM
[3]
  logP: 6.41

## CC1=C2CCc3cc(OCc4ccccc4)ccc3N2CCC1=O
[1]
  IC50: 111 nM
[2]
  IC50: 112 nM
[3]
  logP: 4.64

## CC1=C2CCc3cc(-c4ccco4)ccc3N2CCC1=O
[1]
  IC50: 133 nM
[2]
  IC50: 132 nM
[3]
  logP: 4.12

## CC1=C2CCc3cc(C(=O)Oc4ccc(C(C)(C)C)cc4)ccc3N2CCC1=O
[1]
  IC50: 560 nM
[2]
  IC50: 562 nM
[3]
  logP: 6.47

## CC1=C2CCc3cc(OCc4cccc(Cl)c4)ccc3N2CCC1=O
[1]
  IC50: 93 nM
[2]
  IC50: 93.3 nM
[3]
  logP: 5.35

## CC1=C2CCc3cc(OCc4ccc(C(F)(F)F)cc4)ccc3N2CCC1=O
[1]
  IC50: 83.7 nM
[2]
  IC50: 83.2 nM
[3]
  logP: 5.52

## CC1=C2CCc3cc(/C=C/c4ccccc4)ccc3N2CCC1=O
[1]
  IC50: 380 nM
[2]
  IC50: 380 nM
[3]
  logP: 5.54

## CC1=C2CCc3cc(/C=C\c4ccccc4)ccc3N2CCC1=O
[1]
  IC50: 14.2 nM
[2]
  IC50: 14.1 nM
[3]
  logP: 5.54

## CC1=C2CCc3cc(-c4ccccc4)ccc3N2CCC1=O
[1]
  IC50: 128 nM
[2]
  IC50: 129 nM
[3]
  logP: 4.74

## CC1=C2CCc3cc(C(=O)OC(C)C)ccc3N2CCC1=O
[1]
  IC50: 731 nM
[2]
  IC50: 724 nM
[3]
  logP: 3.97

## CCc1ccc2c(c1)CCC1=C(C)C(=O)CCN12
[1]
  IC50: 14 nM
[2]
  IC50: 14.1 nM
[3]
  logP: 3.88

## CC1=C2CCc3cc(C(=O)Oc4ccc(C)cc4)ccc3N2CCC1=O
[1]
  IC50: 1050 nM
[2]
  IC50: 1050 nM
[3]
  logP: 4.05

## COC(=O)c1ccc(OC(=O)c2ccc3c(c2)CCC2=C(C)C(=O)CCN23)cc1
[1]
  IC50: 121 nM
[2]
  IC50: 120 nM
[3]
  logP: 4.86

## O=C1C=C2CCc3cc(Cl)ccc3N2CC1
[3]
  logP: 3.22

## CC1=C2CCc3cc(-c4cccs4)ccc3N2CCC1=O
[1]
  IC50: 79 nM
[2]
  IC50: 79.4 nM
[3]
  logP: 4.62

## CC1=C2CCc3cc(C(=O)OC(C)(C)C)ccc3N2CCC1=O
[1]
  IC50: 1000 nM
[2]
  IC50: 1000 nM
[3]
  logP: 4.37

## CC1=C2CCc3cc(OCc4ccccc4Cl)ccc3N2CCC1=O
[1]
  IC50: 194 nM
[2]
  IC50: 195 nM
[3]
  logP: 5.35

## O=C1C=C2CCc3ccccc3N2CC1
[3]
  logP: 2.33

## CC(C)(C)NC(=O)[C@H]1CC[C@H]2[C@@H]3CC[C@H]4NC(=O)C=C[C@]4(C)[C@H]3CC[C@]12C [FINASTERIDE]
[4]
  IC50: 21 nM
